Marks after values point to notes of the source that are not given here.

Results on three compounds are retold here after PMC5096746 (Drug Design, Development and Therapy, 2016).

In series [1] the test system is carrageenan-induced rat-paw edema. Put plainly: Carrageenan-induced rat-paw edema, in vivo anti-inflammatory activity. On the set-up: species or system Wistar rats. To be noted: oral, dose equimolar to ibuprofen 20 mg/kg; for Anti-inflammatory activity (% inhibition ± SEM) 3 hours: 3 hours post-carrageenan; for Anti-inflammatory activity (% inhibition ± SEM) 4 hours: 4 hours post-carrageenan. (In the carrageenan paw model, swelling and tenderness develop within hours.)

Series [2] deals with gastric mucosa. Description: Acute ulcerogenic activity. In kind it is in vivo. The following applies: rats. In a few lines: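 Rats; controls received 0.5% carboxymethyl cellulose. After dosing, rats were fed a normal diet for 17 h and then killed. Stomachs opened along the greater curvature and mucosa examined under microscopy. Scoring: 0.5 redness, 1 spot ulcer, 1.5 haemorrhagic streaks, 2 ulcers >3 but <5, 3 ulcers >5. Severity index = treated-group mean score minus control mean.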

In series [3] the test system is NO (nitrite) in RAW264.7 mouse macrophages. Put plainly: Nitric oxide. In kind it is cell-based. To be noted: 20 µM compound, LPS-stimulated, LPS alone 20.46±1.03.
Series [4] concerns TNFα. Put plainly: In vitro TNFα assay. The following applies: Mus musculus, RAW264.7, read-out: TNFα inhibition. In kind it is cell-based. In a few lines: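 Macrophages grown in RPMI 1640 with 10% FBS, penicillin and streptomycin. Cells preincubated with cytochalasin D (2.5 μM/10^6 cells) for 30 min, then seeded at 2×10^6 cells/mL. LPS added with test compound or celecoxib at 20 μM for 24 h. Supernatant TNFα measured by sandwich ELISA (TMB substrate, 30 min dark, H2SO4 stop, A450) against kit standard.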

In the case of `c1ccc(COc2ccc(-c3nn(-c4ccccc4)cc3CNc3ccccc3)cc2)cc1` [Compound 5a, N-((3-(4-(Benzyloxy)phenyl)-1-phenyl-1H-pyrazol-4-yl)methyl)aniline], in series [1], the “Anti-inflammatory activity (% inhibition ± SEM) 3 hours” value is 50.77±4.28 ^c % and the “Anti-inflammatory activity (% inhibition ± SEM) 4 hours” value is 47.91±4.39 ^c %.
`CC(C)Cc1ccc(C(C)C(=O)O)cc1` (stereo not drawn) [Ibuprofen, ibuprofen]: in series [1], the “Anti-inflammatory activity (% inhibition ± SEM) 3 hours” value is listed as 81.32±0.59 ^a % and the “Anti-inflammatory activity (% inhibition ± SEM) 4 hours” value is listed as 79.23±0.4 ^a %. Besides, the “Gastric ulceration / mucosal damage (histopathology, in words)” value in series [2] (60 mg/kg) was “mucosal cell damage”. Also, in series [2] (60 mg/kg oral, killed after 17 hours, mean score minus control score), the “Ulcerogenic activity (severity index ± SEM)” value is 1.16±0.4.
The inhibition is the percentage by which the read-out fell short of the control. With `Cc1ccc(-c2cc(C(F)(F)F)nn2-c2ccc(S(N)(=O)=O)cc2)cc1` [Celecoxib, celecoxib], the “NO (nitrite/mg, mmol/mg) 20 µM” value in series [3] was 7.53 ± 0.23 mmol/mg; in series [3] (listed as celecoxib) it was 7.53 mmol/mg. For the same compound, the inhibition at 20 µM in series [4] came to 72%.
